Source: ChEMBL document CHEMBL1125205, “Phosphorus-containing inhibitors of HMG-CoA reductase. 2. Synthesis and biological activities of a series of substituted pyridines containing a hydroxyphosphinyl moiety” (J Med Chem, 1991)

Biological target: T1, 3-hydroxy-3-methylglutaryl-coenzyme A reductase (Rattus norvegicus, UniProt P51639)
T1 sequence (P51639 whole entry): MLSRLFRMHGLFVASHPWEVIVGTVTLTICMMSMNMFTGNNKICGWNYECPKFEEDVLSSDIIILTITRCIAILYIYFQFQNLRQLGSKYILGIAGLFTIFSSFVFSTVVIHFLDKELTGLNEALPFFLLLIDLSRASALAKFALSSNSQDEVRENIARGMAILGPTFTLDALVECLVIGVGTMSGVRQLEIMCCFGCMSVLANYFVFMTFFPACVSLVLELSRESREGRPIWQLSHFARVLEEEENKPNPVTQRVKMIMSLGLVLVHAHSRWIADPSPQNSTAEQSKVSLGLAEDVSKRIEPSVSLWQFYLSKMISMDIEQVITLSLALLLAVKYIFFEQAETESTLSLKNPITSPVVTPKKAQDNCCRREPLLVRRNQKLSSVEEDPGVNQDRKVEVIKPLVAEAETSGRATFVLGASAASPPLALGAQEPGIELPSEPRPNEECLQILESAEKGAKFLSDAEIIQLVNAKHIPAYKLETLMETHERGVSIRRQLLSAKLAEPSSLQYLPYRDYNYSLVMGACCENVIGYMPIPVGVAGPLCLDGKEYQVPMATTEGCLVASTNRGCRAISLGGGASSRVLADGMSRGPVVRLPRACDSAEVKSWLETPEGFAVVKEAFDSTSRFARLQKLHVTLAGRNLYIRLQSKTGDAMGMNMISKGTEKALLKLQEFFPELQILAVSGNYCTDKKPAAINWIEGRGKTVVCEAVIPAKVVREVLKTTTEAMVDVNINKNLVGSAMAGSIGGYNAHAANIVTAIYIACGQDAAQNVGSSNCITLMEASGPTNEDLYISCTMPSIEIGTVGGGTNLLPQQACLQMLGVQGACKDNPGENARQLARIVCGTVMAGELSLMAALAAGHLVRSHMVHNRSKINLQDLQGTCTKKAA
Assay: In vitro for inhibition of rat HMG-CoA reductase.
Conditions: read-out: I50
Summary of the method: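 Enzyme source: hepatic microsomes from cholestyramine-fed Sprague-Dawley rats. Final assay conditions: 0.04 M potassium phosphate pH 7.2, KCl, sucrose, EDTA, 10 mM DTT, 1% DMSO, 50-200 µg microsomal protein. Microsomes were preincubated with 2.7 mM NADPH for 15 min at 37 °C, then with compound for 15 min. 100 µM 14C-[D,L]-HMG-CoA was then added for 20 min at 37 °C. Read-out: 14C-mevalonate, corrected by 3H-mevalonate recovery. I50 taken from composite dose-response regressions, 2-5 experiments.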

Going from `CC(C)c1nc(C23CC4CC(CC(C4)C2)C3)cc(-c2ccc(F)cc2)c1C#CP(=O)(O)C[C@H](O)CC(=O)O` to `CC(C)c1nc(C2CC2)cc(-c2ccc(F)cc2)c1C#CP(=O)(O)C[C@H](O)CC(=O)O`, the IC50 falls from 43.8 nM to 4.2 nM (10-fold).

First: CC(C)c1nc(-c2ccccc2)c(-c2ccccc2)c(-c2ccc(F)cc2)c1C#CP(=O)(O)C[C@H](O)CC(=O)O
Second: CC(C)c1nc(-c2ccccc2)c(F)c(-c2ccc(F)cc2)c1C#CP(=O)(O)C[C@H](O)CC(=O)O
The IC50 of the first is 2.9-fold lower: 15.6 nM for the first, 44.9 nM for the second. The first is the more potent here.

Compared with `CCc1c(-c2ccccc2)nc(C(C)C)c(CCP(=O)(O)C[C@H](O)CC(=O)O)c1-c1ccc(F)cc1`, `Cc1c(-c2ccccc2)nc(C(C)C)c(CCP(=O)(O)C[C@H](O)CC(=O)O)c1-c1ccc(F)cc1` is 2.1-fold lower in IC50: 19.1 nM for the first, 9.2 nM for the second.

Compared with `CC(C)c1nc(-c2ccccc2Cc2ccccc2)cc(-c2ccc(F)cc2)c1C#CP(=O)(O)C[C@H](O)CC(=O)O`, `CC(C)c1nc(-c2cccc3ccccc23)cc(-c2ccc(F)cc2)c1C#CP(=O)(O)C[C@H](O)CC(=O)O` is 2.2-fold lower in IC50: 62.6 nM for the first, 28.7 nM for the second. The second is the more potent here.

Going from `CC(C)(C)c1nc(-c2ccccc2)cc(-c2ccc(F)cc2)c1C#CP(=O)(O)C[C@H](O)CC(=O)O` to `CC(C)c1cc(-c2ccccc2)nc(-c2ccc(F)cc2)c1C#CP(=O)(O)C[C@H](O)CC(=O)O`, the IC50 rises from 68.4 nM to 420 nM (6.1-fold). The first is the more potent here.

Compared with `Cc1nc(-c2ccccc2)c(C)c(-c2ccc(F)cc2)c1CCP(=O)(O)C[C@H](O)CC(=O)O`, `CCc1nc(-c2ccccc2)c(C)c(-c2ccc(F)cc2)c1CCP(=O)(O)C[C@H](O)CC(=O)O` is 2.9-fold lower in IC50: 235 nM for the first, 79.8 nM for the second. The second is the more potent here.

Going from `CCc1nc(-c2ccccc2)c(C)c(-c2ccc(F)cc2)c1C#CP(=O)(O)C[C@H](O)CC(=O)O` to `Cc1nc(-c2ccccc2)c(C)c(-c2ccc(F)cc2)c1C#CP(=O)(O)C[C@H](O)CC(=O)O`, the IC50 rises from 110 nM to 1300 nM (12-fold). The first is the more potent here.

First: CC(C)c1nc(C(C)(C)C)cc(-c2ccc(F)cc2)c1/C=C/P(=O)(O)C[C@H](O)CC(=O)O
Second: Cc1cc(-c2ccc(F)cc2)c(C#CP(=O)(O)C[C@H](O)CC(=O)O)c(C(C)C)n1
The IC50 of the first is 72-fold lower: 3.2 nM for the first, 231 nM for the second. The first is the more potent here.

First: CC(C)c1nc(-c2cccc3c2OCO3)cc(-c2ccc(F)cc2)c1C#CP(=O)(O)C[C@H](O)CC(=O)O
Second: Cc1ccccc1-c1cc(-c2ccc(F)cc2)c(C#CP(=O)(O)C[C@H](O)CC(=O)O)c(C(C)C)n1
The IC50 of the first is 2.6-fold higher: 84.6 nM for the first, 32.6 nM for the second.

`Cc1cc(F)ccc1-c1cc(-c2ccccc2)nc(C(C)C)c1CCP(=O)(O)C[C@H](O)CC(=O)O` and `Cc1cc(F)ccc1-c1cc(-c2ccccc2)nc(C(C)C)c1C#CP(=O)(O)C[C@H](O)CC(=O)O` are within 1.5-fold of each other in IC50: 115 nM for the first, 156 nM for the second.

First: CC(C)c1nc2c(c(-c3ccc(F)cc3)c1C#CP(=O)(O)C[C@H](O)CC(=O)O)CCc1ccccc1-2
Second: CC(C)c1nc2c(c(-c3ccc(F)cc3)c1C#CP(=O)(O)C[C@H](O)CC(=O)O)CCCc1ccccc1-2
The IC50 of the first is 3.6-fold higher: 52.5 nM for the first, 14.4 nM for the second.

First: CC(C)c1nc2c(c(-c3ccc(F)cc3)c1C#CP(=O)(O)C[C@H](O)CC(=O)O)Cc1ccccc1-2
Second: CC(C)c1nc(-c2ccccc2)c(C(C)C)c(-c2ccc(F)cc2)c1C#CP(=O)(O)C[C@H](O)CC(=O)O
The IC50 of the first is 7.7-fold higher: 75.6 nM for the first, 9.8 nM for the second.

`CC(C)c1nc(C(c2ccccc2)c2ccccc2)cc(-c2ccc(F)cc2)c1C#CP(=O)(O)C[C@H](O)CC(=O)O` and `CC(C)c1nc(-c2cccs2)cc(-c2ccc(F)cc2)c1C#CP(=O)(O)C[C@H](O)CC(=O)O` are within 1.5-fold of each other in IC50: 14.9 nM for the first, 14.6 nM for the second.

Going from `CC(C)c1nc(-c2cc(F)c(F)c(F)c2F)cc(-c2ccc(F)cc2)c1C#CP(=O)(O)C[C@H](O)CC(=O)O` to `Cc1cc(-c2cc(-c3ccccc3)nc(C(C)C)c2C#CP(=O)(O)C[C@H](O)CC(=O)O)ccc1F`, the IC50 rises from 8.9 nM to 22 nM (2.5-fold).

First: CCc1nc(-c2ccccc2)c(C)c(-c2ccc(F)cc2)c1/C=C/P(=O)(O)C[C@H](O)CC(=O)O
Second: Cc1c(-c2ccccc2)nc(C2CC2)c(/C=C/P(=O)(O)C[C@H](O)CC(=O)O)c1-c1ccc(F)cc1
The IC50 of the first is 1.9-fold higher: 4.7 nM for the first, 2.5 nM for the second.

Going from `Cc1c(-c2ccccc2)nc(C2CC2)c(C#CP(=O)(O)C[C@H](O)CC(=O)O)c1-c1ccc(F)cc1` to `CC(C)c1nc2c(c(-c3ccc(F)cc3)c1/C=C/P(=O)(O)C[C@H](O)CC(=O)O)CCCc1ccccc1-2`, the IC50 falls from 4.6 nM to 1.3 nM (3.5-fold). The second is the more potent here.
